Results on six compounds are retold here after ChEMBL document CHEMBL1140049, “Bioisosteric replacement of the pyrazole 5-aryl moiety of N-(piperidin-1-yl)-5-(4-chlorophenyl)-1-(2,4-dichlorophenyl)-4-methyl-1H-pyrazole-3-carboxamide (SR141716A). A novel series of alkynylthiophenes as potent and selective cannabinoid-1 receptor antagonists” (J Med Chem, 2008).

SMILES strings stand for the structures. The source made the active and inactive calls. The rule behind the calls is not given here.

Test [1] concerns Mus musculus. Put plainly: Decrease in body weight in DIO C57BL/6 mouse model at 10 mg/kg, po qd for 21 days.
In a further test the target is Cannabinoid receptor 2 (Homo sapiens, UniProt P34972). Kind of test: Displacement of [3H]CP-55940 from human CB2 receptor expressed in HEK293 cells. The test is classed as cell-based.
Chain of Cannabinoid receptor 2 (P34972 whole entry): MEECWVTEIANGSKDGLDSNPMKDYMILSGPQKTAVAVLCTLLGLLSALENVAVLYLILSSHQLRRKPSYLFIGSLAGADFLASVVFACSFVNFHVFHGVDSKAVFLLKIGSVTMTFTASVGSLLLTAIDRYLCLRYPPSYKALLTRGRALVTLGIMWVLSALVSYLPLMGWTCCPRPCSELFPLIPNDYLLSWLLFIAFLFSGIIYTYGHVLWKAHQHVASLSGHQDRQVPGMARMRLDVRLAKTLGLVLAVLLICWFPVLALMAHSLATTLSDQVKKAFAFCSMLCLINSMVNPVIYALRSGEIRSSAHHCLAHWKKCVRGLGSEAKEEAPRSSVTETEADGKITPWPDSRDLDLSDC
The test system of the next test is HEK293. Kind of test: Selectivity ratio of IC50 for human CB2 receptor to human CB1 receptor expressed in HEK293 cells. The test is classed as cell-based.
The target of test [2] is T1, Cannabinoid receptor 1 (Homo sapiens, UniProt P21554). Put plainly: biochemical. It counts as cell-based, HEK293.
T1 sequence (P21554 whole entry): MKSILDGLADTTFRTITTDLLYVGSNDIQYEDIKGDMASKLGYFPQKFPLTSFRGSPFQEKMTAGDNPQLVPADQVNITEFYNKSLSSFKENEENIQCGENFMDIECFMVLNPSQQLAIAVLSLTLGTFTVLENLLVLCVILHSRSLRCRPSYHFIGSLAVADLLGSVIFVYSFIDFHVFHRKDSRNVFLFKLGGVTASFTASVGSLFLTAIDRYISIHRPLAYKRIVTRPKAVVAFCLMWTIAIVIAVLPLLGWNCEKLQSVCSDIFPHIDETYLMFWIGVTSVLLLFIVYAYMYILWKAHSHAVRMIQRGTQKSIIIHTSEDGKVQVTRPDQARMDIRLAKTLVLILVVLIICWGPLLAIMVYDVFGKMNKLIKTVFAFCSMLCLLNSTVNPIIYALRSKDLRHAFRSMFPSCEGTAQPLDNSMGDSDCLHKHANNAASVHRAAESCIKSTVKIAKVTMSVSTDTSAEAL
The target in test [3] is T1, Cannabinoid receptor 1. Put plainly: Agonist activity at human CB1 receptor expressed in HEK293 cells assessed as increase in [35S]gammaGTP binding relative to control. It counts as cell-based.
Test [4] concerns the target T1, Cannabinoid receptor 1. Put plainly: Displacement of [3H]SR141716A from human CB1 receptor expressed in HEK293 cells. The test is classed as cell-based.
The target in test [5] is T1, Cannabinoid receptor 1. Kind of test: Antagonist activity at human CB1 receptor expressed in HEK293 cells assessed as inhibition of Eu-GTP binding. The test is classed as cell-based.
Test [6] concerns the target T1, Cannabinoid receptor 1. Put plainly: Antagonist activity at human CB1 receptor expressed in HEK293 cells assessed as effect on [35S]gammaGTP binding relative to control. It counts as cell-based.
The next test has as its system Rattus norvegicus. Kind of test: Suppression of appetite in orally dosed spontaneously feeding Wistar rat model. It counts as functional, organism-based. A digest of the protocol: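 Male Wistar rats (210-270 g), singly housed on 12 h reversed light cycle over a week; single oral gavage of 3, 10 or 20 mg/kg or vehicle (20% DMSO/10% Tween-80/70% H2O) before lights off, chow supplied at 11 a.m.; food intake at 1, 2, 3, 6 h as cal per g body weight; n = 4-6.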

The subject of test [7] is Mus musculus. Kind of test: Suppression of appetite in orally dosed DIO C57BL/6 mouse model. The test is classed as functional, organism-based.
In test [8] the test system is Mus musculus. Kind of test: Decrease in body weight in DIO C57BL/6 mouse model at 20 mg/kg, po qd for 21 days. The arrangement: dose 20 mg/kg. The test is classed as functional, organism-based.

For `Cc1c(C(=O)NN2CCCCC2)nn(-c2ccc(Cl)cc2Cl)c1-c1ccc(Cl)cc1`, in the test with Mus musculus [1], the outcome was Active.
The IC50 is the midpoint of a concentration-inhibition curve. A lower IC50 goes with inhibition by little substance. Broadly, the EC50 is the midpoint of the concentration-response curve. With `Cc1c(C(=O)NN2CCCCC2)nn(-c2ccc(Cl)cc2Cl)c1-c1ccc(C#CCC(C)C)s1`, the IC50 on Cannabinoid receptor 2 was 386 nM; at Cannabinoid receptor 1 [2], 2.3 nM; on Cannabinoid receptor 1 [4] it was 1.2 nM. Moreover, the Ratio IC50 in the test with HEK293 was determined as 168. The result on Cannabinoid receptor 1 [3] was Active. At Cannabinoid receptor 1 [5], the EC50 came to 12.1 nM.
For the compound `CCCC#Cc1ccc(-c2c(C)c(C(=O)NN3CCCCCC3)nn2-c2ccc(Cl)cc2Cl)s1`, the IC50 worked out at 1500 nM at Cannabinoid receptor 2, 7 nM against Cannabinoid receptor 1 [2] and 1.2 nM at Cannabinoid receptor 1 [4]. Besides, the Ratio IC50 in the test on HEK293 is 214. The result at Cannabinoid receptor 1 [6] was Active. For the same compound, at Cannabinoid receptor 1 [5], the 50% effective concentration (EC50) worked out at 14.1 nM.
As for `CCCC#Cc1ccc(-c2c(CC)c(C(=O)NN3CCCCC3)nn2-c2ccc(Cl)cc2Cl)s1`, the results for the IC50 on Cannabinoid receptor 2, on Cannabinoid receptor 1 [2] and on Cannabinoid receptor 1 [4] were 920 nM, 6.1 nM and 1.2 nM, respectively. Moreover, the Ratio IC50 with HEK293 is 151. Moreover, the Activity result with Rattus norvegicus and with Mus musculus [7] was “Dose-dependent effect” throughout. Also, the outcome in the test with Mus musculus [8] was Active. The EC50 on Cannabinoid receptor 1 [5] is 13.8 nM.
As for `CCCC#Cc1ccc(-c2c(C)c(C(=O)NN3CCCCC3)nn2-c2ccc(Cl)cc2Cl)s1`, the results for the IC50 at Cannabinoid receptor 2, at Cannabinoid receptor 1 [2] and at Cannabinoid receptor 1 [4] were 2210 nM, 13.9 nM and 1.2 nM, respectively. Further, in the test on HEK293, the Ratio IC50 was 159. The outcome on Cannabinoid receptor 1 [6] was Active. Also, the EC50 at Cannabinoid receptor 1 [5] is 28.7 nM.
In the case of `Cc1c(C(=O)NN2CCCCCC2)nn(-c2ccc(Cl)cc2Cl)c1-c1ccc(C#CCC(C)C)s1`, the concentration for half-maximal inhibition (IC50) is 688 nM on Cannabinoid receptor 2, 4.9 nM against Cannabinoid receptor 1 [2] and 1.2 nM on Cannabinoid receptor 1 [4]. Besides, in the test on HEK293, the Ratio IC50 worked out at 139. Also, the outcome at Cannabinoid receptor 1 [3] was Active. Also, the EC50 at Cannabinoid receptor 1 [5] is 14.6 nM.
